Assay results reported in ChEMBL document CHEMBL2169875, “Designing allosteric regulators of thrombin. Monosulfated benzofuran dimers selectively interact with Arg173 of exosite 2 to induce inhibition” (J Med Chem, 2012).
pIC50: −log10 of the molar value. Calls of active or inactive are those of the source. The rule behind the calls is not given here.

What was measured:
[1] = Inhibition of wild type human plasma alpha-thrombin assessed as spectrozyme TH hydrolysis after 10 mins in absence of exosite 1 ligand HirP
In short: (§1)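 Buffer was 20 mM Tris-HCl pH 7.4, 100 mM NaCl, 2.5 mM CaCl2, 0.1% PEG 8000. After 10 min, Spectrozyme TH was added and A405 read. Apparent IC50 and efficacy came from a logistic fit with all parameters floating.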

[2] = species on record: Homo sapiens; experiment: Binding affinity to human antithrombin by spectrofluorometric analysis
[3] = biological target: T1, Prothrombin (Homo sapiens, UniProt P00734); experiment: Inhibition of recombinant wild type thrombin expressed in BHK cells assessed as spectrozyme TH hydrolysis at 0.25 to 12.5 mM after 10 mins; assay type: cell-based
[4] = Partial competitive inhibition of wild type human plasma alpha-thrombin assessed as spectrozyme TH hydrolysis after 10 mins in presence of 48 uM exosite 2 ligand UFH; assay type: cell-free; in short: as §1
[5] = species on record: Homo sapiens; experiment: Inhibition of wild type human plasma alpha-thrombin assessed as spectrozyme TH hydrolysis after 10 mins in presence of exosite 1 ligand HirP; assay type: cell-free; in short: as §1
[6] = Inhibition of recombinant thrombin Arg175Ala mutant expressed in BHK cells assessed as spectrozyme TH hydrolysis after 10 mins; assay type: cell-based
In short: (§2)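 Recombinant thrombins (wild type or Ala mutants) made as prothrombin-1 in BHK cells, purified by HPC4 immunoaffinity, activated, and active-site titrated. About 5 nM enzyme was incubated 10 min at 25 °C with inhibitor in 20 mM Tris-HCl pH 7.4, 100 mM NaCl, 2.5 mM CaCl2, 0.1% PEG 8000. Spectrozyme TH was then added, and the initial A405 rate was read. The dose-response of fractional residual activity was fitted to a logistic equation for IC50, Hill slope and efficacy.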

[7] = tested on: A549; experiment: Cytotoxicity against human A549 cells assessed as cell viability up to 420 uM after 120 hrs by MTT assay; assay type: cell-based; details: a549, 120 h
In short: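 A549 cells in DMEM with 10% heat-inactivated FBS were kept at 37 °C, 5% CO2. Cells were seeded at 30,000 per well for 4 h, then exposed to medium or varying compound concentrations (aqueous stock) for 120 h at 37 °C. MTT was added for 10 h, followed by SDS/DMF lysis for 10 h. Three experiments were run, analysed by one-way ANOVA with Dunnett's test.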

[8] = Inhibition of wild type human plasma alpha-thrombin assessed as spectrozyme TH hydrolysis after 10 mins by spectrophotometric analysis in absence of exosite 2 ligand UFH; in short: as §1
[9] = biological target: T1, Prothrombin; experiment: Inhibition of recombinant wild type thrombin expressed in BHK cells assessed as spectrozyme TH hydrolysis after 10 mins; assay type: cell-based; in short: as §2
[10] = tested on: BHK; experiment: Inhibition of recombinant thrombin Arg93,97,101Ala mutant expressed in BHK cells assessed as spectrozyme TH hydrolysis at 0.25 to 12.5 mM after 10 mins; assay type: cell-based
[11] = Inhibition of recombinant thrombin Arg93,97,101Ala mutant expressed in BHK cells assessed as spectrozyme TH hydrolysis after 10 mins; assay type: cell-based; in short: as §2
[12] = Inhibition of wild type human plasma alpha-thrombin assessed as spectrozyme TH hydrolysis after 10 mins in absence of exosite 2 ligand H8; in short: as §1
[13] = Inhibition of wild type human plasma alpha-thrombin assessed as spectrozyme TH hydrolysis after 10 mins in absence of exosite 2 ligand FibP; in short: as §1
[14] = Inhibition of recombinant thrombin Lys169Ala mutant expressed in BHK cells assessed as spectrozyme TH hydrolysis after 10 mins; assay type: cell-based; in short: as §2
[15] = Inhibition of recombinant thrombin Lys235Ala mutant expressed in BHK cells assessed as spectrozyme TH hydrolysis after 10 mins; assay type: cell-based; in short: as §2
[16] = Inhibition of wild type human plasma alpha-thrombin assessed as spectrozyme TH hydrolysis after 10 mins in presence of 10 uM exosite 2 ligand H8; assay type: cell-free; in short: as §1
[17] = Inhibition of wild type human plasma alpha-thrombin assessed as spectrozyme TH hydrolysis after 10 mins in presence of 6.5 uM exosite 2 ligand FibP; assay type: cell-free; in short: as §1
[18] = biological target: Coagulation factor X (Homo sapiens, UniProt P00742); experiment: Inhibition of human plasma F10a assessed as spectrozyme TH hydrolysis after 10 mins
Chain of Coagulation factor X (P00742 41-179 limits assumed): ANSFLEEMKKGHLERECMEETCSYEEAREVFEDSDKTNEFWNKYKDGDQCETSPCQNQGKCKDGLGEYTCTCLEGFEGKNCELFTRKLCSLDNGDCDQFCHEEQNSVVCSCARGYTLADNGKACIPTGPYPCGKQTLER
Chain of Coagulation factor X (P00742 235-488 limits assumed): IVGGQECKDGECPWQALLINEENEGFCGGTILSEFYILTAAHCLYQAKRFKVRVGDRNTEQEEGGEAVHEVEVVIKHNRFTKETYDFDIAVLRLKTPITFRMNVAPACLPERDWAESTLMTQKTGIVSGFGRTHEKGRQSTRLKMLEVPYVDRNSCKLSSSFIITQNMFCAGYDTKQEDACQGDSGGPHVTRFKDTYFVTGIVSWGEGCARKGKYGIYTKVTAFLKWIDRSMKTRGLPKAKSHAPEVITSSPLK
In short: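 Chromogenic assay of human plasma factor Xa (4 nM final) at 25 °C in 20 mM Tris-HCl pH 7.4, 100 mM NaCl, 2.5 mM CaCl2, 0.1% PEG 8000. Inhibitor dilutions (from 0.25–12.5 mM stocks) incubated with enzyme 10 min, then 1 mM Spectrozyme TH stock added. Initial rate at 405 nm gave fractional residual activity. Fitting the logistic equation yielded apparent IC50, Hill slope and efficacy ΔY.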

CCOC(=O)c1c(C)oc2cc(OCC)c(OCc3oc4cc(OCC)c(OS(=O)(=O)O)cc4c3C(=O)OCC)cc12
pIC50 [1]: 5.35

COCCOC(=O)c1c(C)oc2cc(OC)c(OCc3oc4cc(OC)c(OS(=O)(=O)O)cc4c3C(=O)OCCOC)cc12
pIC50 [1]: 4.77

CO[C@H]1O[C@H](COS(=O)(=O)O)[C@@H](O[C@@H]2O[C@@H](C(=O)O)[C@@H](O[C@H]3O[C@H](COS(=O)(=O)O)[C@@H](O[C@@H]4O[C@H](C(=O)O)[C@@H](O[C@H]5O[C@H](COS(=O)(=O)O)[C@@H](O)[C@H](O)[C@H]5NS(=O)(=O)O)[C@H](O)[C@H]4O)[C@H](OS(=O)(=O)O)[C@H]3NS(=O)(=O)O)[C@H](O)[C@H]2OS(=O)(=O)O)[C@H](O)[C@H]1NS(=O)(=O)O
Activity [2]: 50 nM

COC(=O)c1c(C)oc2cc(OC)c(OCc3oc4cc(OC)c(OS(=O)(=O)O)cc4c3C(=O)OC)cc12
pIC50 [1]: 4.50

CCOC(=O)c1c(C)oc2cc(OC(C)C)c(OCc3oc4cc(OC(C)C)c(OS(=O)(=O)O)cc4c3C(=O)OCC)cc12
pIC50 [1]: 5.89

COc1cc2oc(C)c(C(=O)O)c2cc1OCc1oc2cc(OC)c(OS(=O)(=O)O)cc2c1C(=O)O
pIC50 [1]: < 3.30

CCOC(=O)c1c(C)oc2cc(OC)c(OCc3oc4cc(OC)c(OS(=O)(=O)[O-])cc4c3C(=O)OCC)cc12.[Na+]
inhibition [3]: 30%
pIC50 [4]: 4.44
inhibition [5]: Active
pIC50 [6]: 5.31
pIC50 [1]: 5.21
Activity [7]: Non-toxic
pIC50 [8]: 5.06
pIC50 [9]: 5.26
inhibition [10]: 70%
pIC50 [11]: 5.30
pIC50 [12]: 5.57
pIC50 [13]: 5.10
pIC50 [14]: 5.31
pIC50 [15]: 5.31
pIC50 [16]: 5.43
pIC50 [17]: 3.93
pIC50 [18]: < 3.52
